Test results as given in ChEMBL document CHEMBL4613245, “Arenicolins: C-Glycosylated Depsides from Penicillium arenicola” (J Nat Prod, 2020).
Active and inactive are the calls of the source. The rule behind the calls is not given here.

Legend:
IMR-32 [1] = test: Cytotoxicity against human IMR32 cells after 48 hrs by CellTiter-Glo assay; type: functional, cell-based; settings: for IC50: IMR-32, 48 h
In short: (§1)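 Cells plated at 2000/well and preincubated 2 h, then exposed for 48 h to serial dilutions from 0.3 to 30.0 μM. Controls were 5-FU (positive) and fresh medium (negative). Each concentration ran in triplicate, and viability was read by CellTiter-Glo luminescence per the kit protocol.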

HCT-116 [2] = test: Cytotoxicity against human HCT116 cells after 48 hrs by CellTiter-Glo assay; type: functional, cell-based; settings: for IC50: HCT-116, 48 h; in short: as §1
Cryptococcus neoformans = test: Antifungal activity against Cryptococcus neoformans H99 at 100 ug/ml measured at 48 hrs by agar well diffusion method; settings: var grubii H99
BT-474 [3] = test: Cytotoxicity against human BT474 cells after 48 hrs by CellTiter-Glo assay; type: functional, cell-based; in short: as §1
Candida albicans = test: Antifungal activity against Candida albicans ATCC 10231 at 100 ug/ml measured at 24 hrs by agar well diffusion method
Staphylococcus aureus = test: Antibacterial activity against Staphylococcus aureus ATCC 43300 at 100 ug/ml incubated for 24 to 48 hrs; type: functional, organism-based
In short: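 Agar well diffusion: sample dissolved in DMSO at 0.1 mg/mL, 10 μL applied to a 4 mm well cut in YM agar seeded with an overnight S. aureus ATCC 43300 culture; plates held at 37 °C and read for inhibition zones after 24–48 h.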

HCT-116 [4] = test: Cytotoxicity against human HCT116 cells up to 30 uM after 48 hrs by CellTiter-Glo assay; type: functional, cell-based; in short: as §1
BT-474 [5] = test: Cytotoxicity against human BT474 cells up to 30 uM after 48 hrs by CellTiter-Glo assay; type: functional, cell-based; in short: as §1
IMR-32 [6] = test: Cytotoxicity against human IMR32 cells up to 30 uM after 48 hrs by CellTiter-Glo assay; type: functional, cell-based; in short: as §1

SMILES | IC50 (IMR-32 [1]) | IC50 (HCT-116 [2]) | Activity (Cryptococcus neoformans) | Activity (BT-474 [3]) | IC50 (BT-474 [3]; BT-474, 48 h) | Activity (IMR-32 [1]) | Activity (Candida albicans) | Activity (Staphylococcus aureus) | Activity (HCT-116 [2]) | Activity (HCT-116 [4]) | Activity (BT-474 [5]) | Activity (IMR-32 [6])
O=c1[nH]cc(F)c(=O)[nH]1 [FLUOROURACIL] | 5.7 µM | 6.5 µM |  |  |  |  |  |  |  |  |  | 
CCCCCCCc1cc(OC(=O)c2c(CCCCCCC)cc(O)c([C@@H]3O[C@H](CO)[C@@H](O)[C@H](O)[C@H]3O)c2O)cc(O)c1C(=O)O[C@@H]1C(=O)C(CO)=C[C@@H](O)[C@H]1O | 6 µM | 7.3 µM | inactive | Dose-dependent effect | 9.7 µM | Dose-dependent effect | inactive | inactive | Dose-dependent effect |  |  | 
CCCCCCCc1cc(OC(=O)c2c(CCCCCCC)cc(O)c([C@@H]3O[C@H](CO)[C@@H](O)[C@H](O)[C@H]3O)c2O)cc(O)c1C(=O)O |  |  | inactive |  |  |  | inactive | inactive |  | inactive | inactive | inactive
